By inhibition in vivo is commonly meant the relative decrease from the control value, in per cent. As a reminder, the ED50 is the dose at which the effect has come halfway, by size or by number of responders. Low readings indicate greater potency, high ones weaker potency. By pIC50 is commonly meant −log10 of the IC50, conventionally taken in molar units. A low value points to a high IC50.

Experiment [1] concerns Mus musculus. The experiment in a line: In vivo inhibition of FAAH in Swiss Webster mouse brain using [3H]-ethanolamine as substrate at 40 mg/kg, sc after 1 hr by liquid scintillation counting analysis in presence of Abcg2 inhibitor Ko-143. It counts as functional, organism-based. Also on record: dose 40 mg/kg.
Experiment [2] deals with Mus musculus. The experiment in a line: In vivo inhibition of FAAH in sc dosed Swiss Webster mouse brain using [3H]-ethanolamine as substrate after 1 hr by liquid scintillation counting analysis. The format is functional, organism-based.
Experiment [3] concerns Mus musculus. Nature of the experiment: In vivo inhibition of FAAH in Swiss Webster mouse liver using [3H]-ethanolamine as substrate at 1 mg/kg, ip after 1 hr by liquid scintillation counting analysis relative to control. The format is functional. The settings on record: route intraperitoneal.
In experiment [4] the test system is Mus musculus. The experiment in a line: In vivo inhibition of FAAH in Swiss Webster mouse brain using [3H]-ethanolamine as substrate at 1 mg/kg, ip after 1 hr by liquid scintillation counting analysis relative to control. The format is functional. The settings on record: route intraperitoneal.
The subject of experiment [5] is Mus musculus. The experiment in a line: In vivo inhibition of FAAH in ip dosed Swiss Webster mouse brain using [3H]-ethanolamine as substrate after 1 hr by liquid scintillation counting analysis. It counts as functional.
Experiment [6] deals with T1, Fatty-acid amide hydrolase 1 (Rattus norvegicus, UniProt P97612).
T1 sequence (P97612 whole entry): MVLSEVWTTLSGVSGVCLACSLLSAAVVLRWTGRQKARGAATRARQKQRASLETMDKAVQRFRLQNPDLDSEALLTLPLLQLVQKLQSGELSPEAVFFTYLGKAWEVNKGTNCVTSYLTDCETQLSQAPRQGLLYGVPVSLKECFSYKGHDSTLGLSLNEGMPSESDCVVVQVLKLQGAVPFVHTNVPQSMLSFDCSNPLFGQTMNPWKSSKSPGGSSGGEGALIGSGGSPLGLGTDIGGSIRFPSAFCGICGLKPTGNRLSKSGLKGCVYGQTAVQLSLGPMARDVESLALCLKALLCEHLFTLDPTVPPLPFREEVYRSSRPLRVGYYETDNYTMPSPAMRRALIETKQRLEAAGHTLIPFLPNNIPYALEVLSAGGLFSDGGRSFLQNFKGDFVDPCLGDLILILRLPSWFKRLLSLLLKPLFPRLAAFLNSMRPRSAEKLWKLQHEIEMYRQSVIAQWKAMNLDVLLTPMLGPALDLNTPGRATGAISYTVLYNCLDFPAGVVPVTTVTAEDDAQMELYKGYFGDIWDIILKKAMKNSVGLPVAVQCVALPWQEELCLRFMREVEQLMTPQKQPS
Nature of the experiment: Inhibition of Wistar rat brain FAAH using [3H]-ethanolamine as substrate preincubated for 20 mins followed by substrate addition by liquid scintillation counting analysis. The method in brief: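 FAAH source was the membrane homogenate of Wistar rat brain (50 μg protein). It was preincubated with inhibitor for 20 min at 37°C, then incubated 30 min at 37°C in Tris 50 mM pH 7.5 with 0.05% fatty acid-free BSA, 10 μM anandamide and anandamide[ethanolamine-3H]. The reaction was stopped with chloroform/methanol (1:1), and aqueous-layer radioactivity was counted by liquid scintillation to give IC50.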

Experiment [7] has as its system Mus musculus. Nature of the experiment: In vivo inhibition of FAAH in Swiss Webster mouse brain using [3H]-ethanolamine as substrate at 75 mg/kg, sc after 1 hr by liquid scintillation counting analysis. The format is functional, organism-based. Also on record: dose 75 mg/kg.
The test system of experiment [8] is Mus musculus. The experiment in a line: In vivo inhibition of FAAH in ip dosed Swiss Webster mouse peripheral tissue. The format is functional.
Experiment [9] relates to Mus musculus. The experiment in a line: In vivo inhibition of FAAH in ip dosed Swiss Webster mouse liver. It counts as functional.
For experiment [10], the system named is Mus musculus. Nature of the experiment: In vivo inhibition of FAAH in Swiss Webster mouse brain using [3H]-ethanolamine as substrate at 25 mg/kg, sc after 1 hr by liquid scintillation counting analysis in presence of Abcg2 inhibitor Ko-143. It counts as functional, organism-based. Also on record: dose 25 mg/kg. The method, boiled down: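 Adult male Swiss-Webster mice (25-30 g) got Ko-143 (15 mg/kg, i.p., in saline/PEG400/Tween80 18:1:1 with 30% DMSO) 20 min before a single s.c. dose of inhibitor in the same vehicle without DMSO. Brain taken 1 h later and homogenate supernatant (1000 × g) assayed: 37°C, 30 min, pH 7.5 Tris, 0.05% BSA, 10 μM anandamide plus [ethanolamine-3H]anandamide, aqueous-phase scintillation counting; mean ± s.e.m., n = 3-4.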

pIC50: −log10 of the molar value. Active and inactive are the calls of the source. No cut-off for these calls is given here.

`NC(=O)c1cccc(-c2cc(O)cc(OC(=O)NC3CCCCC3)c2)c1`: in the experiment with Mus musculus [1], the inhibition result is “Active”. In the experiment with Mus musculus [2], the inhibition entry was “Dose-dependent effect”. The inhibition in vivo at 1 mg/kg is 89.5% in the experiment on Mus musculus [3] and -4.2% in the experiment on Mus musculus [4]. This compound also returned an ED50 with Mus musculus [5] of 75 mg/kg.
Compound `CC(O)c1cccc(-c2cc(OC(=O)NC3CCCCC3)ccc2O)c1` (stereo not given) had a pIC50 in experiment [6] of 8.70. Moreover, the inhibition in vivo at 1 mg/kg was found to be 80.9% in the experiment on Mus musculus [3] and 89.6% in the experiment with Mus musculus [4].
On to `NC(=O)c1cccc(-c2cc(OC(=O)NC3CCCCC3)ccc2C(=O)O)c1`, for which the inhibition result in the experiment with Mus musculus [1] and in the experiment on Mus musculus [7] was “inactive” in each case. Further, the inhibition result in the experiment on Mus musculus [2] was “Dose-dependent effect”. Also, the inhibition in vivo at 1 mg/kg was 86.3% in the experiment with Mus musculus [3] and -2.1% in the experiment on Mus musculus [4].
With `NC(=O)c1cccc(-c2cc(OC(=O)NC3CCCCC3)ccc2O)c1`, the ED50 with Mus musculus [8] amounted to 0.2 mg/kg; in the experiment on Mus musculus [9], 0.2 mg/kg; in the experiment on Mus musculus [5], 40 mg/kg. In the experiment with Mus musculus [2], the inhibition result is “Dose-dependent effect”. For the same compound, the results for the inhibition in vivo at 1 mg/kg in the experiment with Mus musculus [3] and with Mus musculus [4] were 91.7% and -3%, respectively. Moreover, in the experiment on Mus musculus [10], the inhibition result is “Active”.
